Source: ChEMBL document CHEMBL5126498, “Peptidomimetic nitrile warheads as SARS-CoV-2 3CL protease inhibitors” (RSC Med Chem, 2021)
pEC50, pIC50: −log10 of the molar value.

Columns and labels:
[1] = Cytotoxicity against human A549 cells assessed as reduction in cell viability by CellTiter-Glo assay; assay type: toxicity, cell-based
How it was run: (§1)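 Vero E6 or A549 cells were seeded at 1×10^4/well and left overnight. Compounds were added at final 50 and 200 μM in 0.5% DMSO for 24 h. Read-out was CellTiter-Glo luminescence, with viability calculated relative to 0.5% DMSO-treated cells. Quadruplicate wells were run in one experiment, and CC50 was interpolated where possible.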

Procathepsin L [2] = target: T1, Procathepsin L (Homo sapiens, UniProt P07711); experiment: Inhibition of human cathepsin L at 1 uM relative to control
Target sequence in this assay (P07711 114-333 limits assumed): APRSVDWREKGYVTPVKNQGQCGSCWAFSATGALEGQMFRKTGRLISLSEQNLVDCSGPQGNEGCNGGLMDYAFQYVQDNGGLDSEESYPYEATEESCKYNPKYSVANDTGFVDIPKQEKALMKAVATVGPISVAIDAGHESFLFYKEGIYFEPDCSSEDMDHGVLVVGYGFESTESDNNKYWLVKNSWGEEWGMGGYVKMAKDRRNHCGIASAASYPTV

SARS-CoV-2 [3] = experiment: Antiviral activity against SARS-CoV-2 infected in African Green monkey Vero E6 cells assessed as reduction in viral plaques by plaque reduction assay; assay type: functional, organism-based; details: Severe acute respiratory syndrome coronavirus 2, Vero C1008
[4] = Cytotoxicity against African Green monkey Vero E6 cells assessed as reduction in cell viability by CCK-8 assay; assay type: toxicity, cell-based, Vero C1008; details: chlorocebus sabaeus
How it was run: as §1, with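 “CCK-8 absorbance” for “Read-out”, “read at 450 nm, and” for “CellTiter-Glo luminescence, with”, “viability was” for “viability”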

[5] = Cytotoxicity against African Green monkey Vero E6 cells assessed as reduction in cell viability by CellTiter-Glo assay; assay type: toxicity, cell-based, Vero C1008; details: chlorocebus sabaeus; how it was run: as §1
Cathepsin S [6] = target: T2, Cathepsin S (Homo sapiens, UniProt P25774); experiment: Inhibition of human cathepsin S at 1 uM relative to control
How it was run: (§2)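 Human cathepsin S fluorometric kit assay, with compound incubated 30 min at room temperature at final 1% DMSO. […] Enzyme-control and test slopes were obtained by linear regression, and % relative inhibition was calculated per kit.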
Target sequence in this assay (P25774 115-331 limits assumed): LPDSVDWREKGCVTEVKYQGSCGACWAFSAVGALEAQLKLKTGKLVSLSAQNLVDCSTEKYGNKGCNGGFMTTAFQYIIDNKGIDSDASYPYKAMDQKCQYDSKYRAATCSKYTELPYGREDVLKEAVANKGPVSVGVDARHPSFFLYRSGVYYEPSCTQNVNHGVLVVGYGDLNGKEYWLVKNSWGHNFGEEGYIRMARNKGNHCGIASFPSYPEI

[7] = Cytotoxicity against human A549 cells assessed as reduction in cell viability by CCK-8 assay; assay type: toxicity, cell-based
How it was run: as §1, with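 “CCK-8 absorbance” for “Read-out”, “read at 450 nm, and” for “CellTiter-Glo luminescence, with”, “viability was” for “viability”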

Cathepsin B [8] = target: T3, Cathepsin B (Homo sapiens, UniProt P07858); experiment: Inhibition of human cathepsin B at 1 uM relative to control
Procathepsin L [9] = target: T1, Procathepsin L; experiment: Inhibition of human cathepsin L
Target sequence in this assay (P07711 whole entry): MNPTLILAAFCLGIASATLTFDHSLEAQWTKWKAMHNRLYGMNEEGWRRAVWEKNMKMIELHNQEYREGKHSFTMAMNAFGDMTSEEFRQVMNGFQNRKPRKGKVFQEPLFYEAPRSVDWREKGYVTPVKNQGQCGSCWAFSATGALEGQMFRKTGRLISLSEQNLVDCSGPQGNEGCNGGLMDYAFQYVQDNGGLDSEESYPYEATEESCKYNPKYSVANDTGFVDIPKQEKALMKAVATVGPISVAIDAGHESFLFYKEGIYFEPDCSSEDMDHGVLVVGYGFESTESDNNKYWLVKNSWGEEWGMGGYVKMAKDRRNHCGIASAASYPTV

Cathepsin S [10] = target: T2, Cathepsin S; experiment: Inhibition of human cathepsin S; how it was run: as §2
Target sequence in this assay (P25774 whole entry): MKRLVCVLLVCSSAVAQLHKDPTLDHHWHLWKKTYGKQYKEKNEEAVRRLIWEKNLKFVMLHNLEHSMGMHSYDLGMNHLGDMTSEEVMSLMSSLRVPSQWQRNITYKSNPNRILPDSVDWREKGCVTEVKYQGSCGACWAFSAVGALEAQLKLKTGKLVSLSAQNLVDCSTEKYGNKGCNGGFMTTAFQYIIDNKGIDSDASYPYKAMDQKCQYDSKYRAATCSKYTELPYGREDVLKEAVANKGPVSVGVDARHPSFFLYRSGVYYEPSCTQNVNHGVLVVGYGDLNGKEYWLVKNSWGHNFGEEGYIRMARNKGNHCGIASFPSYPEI

Cathepsin B [11] = target: T3, Cathepsin B; experiment: Inhibition of human cathepsin B
SARS-CoV-2 [12] = experiment: Antiviral activity against SARS-CoV-2 infected in African Green monkey Vero E6 cells assessed as reduction in viral plaques in presence of efflux inhibitor CP-100356 by plaque reduction assay; assay type: functional, organism-based; details: Severe acute respiratory syndrome coronavirus 2, Vero C1008
[13] = Glutathione reactivity at pH 7.4 assessed as compound recovery measured after 24 hrs by LC-MS/MS method; assay type: physicochemical; details: glutathione solution, read-out: Activity
[14] = target: Replicase polyprotein 1ab (Severe acute respiratory syndrome coronavirus 2) (UniProt P0DTD1); experiment: Reversible inhibition of SARS-CoV-2 3CL protease assessed as enzyme recovery measured after 3 days by dialysis method relative to control; parameters: scale not given: the % may be the effect or the level left; details: time 3.0 day
How it was run: (§3)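 SARS-CoV-2 3CLpro (final 2 μM) was preincubated with 20 μM inhibitor for 30 min at room temperature. Activity was compared with apo-enzyme dialysed under identical conditions.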

[15] = target: Replicase polyprotein 1ab (Severe acute respiratory syndrome coronavirus 2) (UniProt P0DTD1); experiment: Reversible inhibition of SARS-CoV-2 3CL protease assessed as enzyme recovery measured after 4 hrs by dialysis method relative to control; parameters: scale not given: the % may be the effect or the level left; how it was run: as §3
[16] = Selectivity ratio, ratio of IC50 for inhibition of human cathepsin S to IC50 for inhibition of SARS-CoV-2 3CL protease
[17] = Stability of the compound in presence of glutathione by LC-MS/MS method; assay type: physicochemical
[18] = Selectivity ratio, ratio of IC50 for inhibition of human cathepsin B to IC50 for inhibition of SARS-CoV-2 3CL protease
[19] = Selectivity ratio, ratio of IC50 for inhibition of human cathepsin L to IC50 for inhibition of SARS-CoV-2 3CL protease
[20] = target: Replicase polyprotein 1ab (Severe acute respiratory syndrome coronavirus 2, UniProt P0DTD1); experiment: Inhibition of SARS-CoV-2 3CL protease by FRET assay
[21] = Inhibition of Enterovirus 71 3Cpro

Structure (SMILES) | CC50 [1] [µM] | inhibition (Procathepsin L [2]) [%] | pEC50 (SARS-CoV-2 [3]) | CC50 [4] [µM] | CC50 [5] [µM] | inhibition (Cathepsin S [6]) [%] | CC50 [7] [µM] | inhibition (Cathepsin B [8]) [%] | pIC50 (Procathepsin L [9]) | pIC50 (Cathepsin S [10]) | pIC50 (Cathepsin B [11]) | pEC50 (SARS-CoV-2 [12]) | also measured
CC(C)C[C@H](NC(=O)c1cc2c3c(ccc2[nH]1)CCO3)C(=O)N[C@H](C#N)C[C@@H]1CCCNC1=O | > 200 | 10 | < 5.00 | > 200 | > 200 | 67 | > 200 | < 1 | – | – | – | – | –
COc1cccc2[nH]c(C(=O)N[C@@H](CC(C)C)C(=O)N[C@H](C=O)C[C@@H]3CCNC3=O)cc12 | > 200 | 53 | – | > 200 | > 200 | – | > 200 | – | 6.55 | 7.40 | 5.70 | – | –
COc1cc(Cl)cc2[nH]c(C(=O)N[C@@H](CC(C)C)C(=O)N[C@H](C#N)C[C@@H]3CCCNC3=O)cc12 | > 200 | 37 | 5.66 | > 200 | > 200 | 72 | > 200 | < 1 | 6.33 | 6.40 | 4.74 | 6.63 | –
COc1cccc2[nH]c(C(=O)N[C@@H](CC(C)C)C(=O)N[C@H](C#N)C[C@@H]3CCCNC3=O)cc12 | > 200 | 22 | 5.57 | > 200 | > 200 | 73 | > 200 | < 1 | 6.19 | 5.60 | 4.49 | 6.64 | remaining at 24 h [13]: ≥ 90%; Activity [14]: 45%; Activity [15]: 10%; Ratio IC50 [16]: 189; Stability [17]: Stable; Ratio IC50 [18]: 2420; Ratio IC50 [19]: 48
CCOc1cccc2[nH]c(C(=O)N[C@@H](CC(C)C)C(=O)N[C@H](C#N)C[C@@H]3CCCNC3=O)cc12 | > 200 | < 1 | 5.32 | > 200 | > 200 | 74 | > 200 | < 1 | – | – | – | 6.92 | –
CC(C)C[C@H](NC(=O)c1cc2c(OC(F)(F)F)cccc2[nH]1)C(=O)N[C@H](C#N)C[C@@H]1CCCNC1=O | 90 | 8 | 5.59 | > 100 | > 100 | 67 | 90 | < 1 | – | – | – | 6.46 | pIC50 [20]: 7.86
CC(C)C[C@H](NC(=O)[C@@H](NC(=O)[C@H](C)NC(=O)OCc1ccccc1)C(C)C)C(=O)N[C@H](C#N)CCC(N)=O | – | – | – | – | – | – | – | – | – | – | – | – | pIC50 [20]: 5.34
COc1cc(Cl)cc2[nH]c(C(=O)N[C@@H](CC(C)(C)C)C(=O)N[C@H](C#N)C[C@@H]3CCCNC3=O)cc12 | > 200 | 18 | 5.82 | > 200 | > 200 | 64 | > 200 | < 1 | – | – | – | 6.68 | –
Cc1cc(C(=O)N[C@@H](Cc2ccc(F)cc2)C(=O)N[C@H](C#N)C[C@@H]2CCCNC2=O)no1 | – | – | – | – | – | – | – | – | – | – | – | – | pIC50 [21]: 4.83
CC(C)C[C@H](NC(=O)OCc1ccccc1)C(=O)N[C@@H](C[C@@H]1CCNC1=O)C(O)S(=O)(=O)O (some centres not stated) | > 200 | 100 | – | > 200 | > 200 | 99 | > 200 | 53 | 9.60 | 7.64 | 5.85 | – | –
COc1cccc2[nH]c(C(=O)N[C@@H](CC(C)C)C(=O)N[C@H](C#N)C[C@@H]3CCNC3=O)cc12 | > 200 | 15 | < 5.30 | > 200 | > 200 | 78 | > 200 | < 1 | 5.84 | 6.15 | 4.55 | – | –
COc1cccc2[nH]c(C(=O)N[C@@H](CC(C)C)C(=O)N[C@@H](C[C@@H]3CCCNC3=O)C(=O)CO)cc12 | > 200 | – | – | > 200 | > 200 | – | > 200 | – | – | – | – | – | –
